Measured values: ChEMBL document CHEMBL1159121, “Synthesis, in vitro structure-activity relationship, and in vivo studies of 2-arylthiazolidine-4-carboxylic acid amides as anticancer agents” (Bioorg Med Chem, 2010)
Active and inactive are the calls of the source. No cut-off for these calls is given here.

Assays:
K562 = experiment: Growth inhibition of human K562 cells; format: functional
[1] = Antiproliferative activity against mouse B16-F1 cells after 48 hrs by SRB assay; format: functional, cell-based; conditions: B16-F1, 48 h
Procedure, shortened: (§1)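 Melanoma lines and control fibroblasts grown at 37 °C, 5% CO2, then exposed to a wide concentration range for 48 h in round-bottom 96-well plates. Fixed with 10% TCA, stained with SRB, protein read at 560 nm. IC50 (50% growth inhibition versus untreated) obtained by nonlinear regression.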

HT-29 = experiment: Growth inhibition of human HT-29 cells; format: functional; conditions: for CC50: read-out: LC50 (the source's name)
LNCaP [2] = experiment: Cell cycle arrest in human LNCAP cells by assessed as increase in accumulation at subG1 phase […] by flow cytometry; format: functional, cell-based
SK-MEL-2 = experiment: Growth inhibition of human SK-MEL-2 cells; format: functional
[3] = Growth inhibition of human Hs 578T cells; format: functional; conditions: for CC50: read-out: LC50 (the source's name)
KM12 = experiment: Growth inhibition of human KM12 cells; format: functional
NCI-H226 = experiment: Growth inhibition of human NCI-H226 cells; format: functional; conditions: for CC50: read-out: LC50 (the source's name)
A-375 [4] = experiment: Inhibition of human A375 cells colony formation at 2 uM after 7 days by colony-formation assay; format: functional, cell-based
A498 = experiment: Growth inhibition of human A498 cells; format: functional; conditions: for CC50: read-out: LC50 (the source's name)
MCF7 = experiment: Growth inhibition of human MCF7 cells; format: functional
MDA-MB-468 = experiment: Growth inhibition of human MDA-MB-468 cells; format: functional
UO-31 = experiment: Growth inhibition of human UO31 cells; format: functional; conditions: for CC50: read-out: LC50 (the source's name)
Mus musculus = experiment: Toxicity in ip dosed athymic nude mouse assessed as body weight loss; format: organism-based; conditions: in vivo
Procedure, shortened: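 Male athymic nude mice (4–5 weeks) given subcutaneous A375 cells in Matrigel (1:1). At about 150 mm3, near day 7, split into groups of n = 8. Dosed at 5 or 10 mg/kg in 80% Tween 80/20% Captex 200, injected once daily for 22 days. Vehicle (intraperitoneal) and DTIC 60 mg/kg controls. Body weight and activity monitored throughout.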

A549 = experiment: Growth inhibition of human A549 cells; format: functional
OVCAR-3 = experiment: Growth inhibition of human OVCAR-3 cells; format: functional; conditions: for CC50: read-out: LC50 (the source's name)
A-375 [5] = experiment: Inhibition of human A375 cells colony formation at 100 uM after 7 days by colony-formation assay; format: functional, cell-based
PC-3 = experiment: Growth inhibition of human PC3 cells; format: functional; conditions: for CC50: read-out: LC50 (the source's name)
SK-OV-3 = experiment: Growth inhibition of human SKOV3 cells; format: functional; conditions: for CC50: read-out: LC50 (the source's name)
[6] = Toxicity in mouse assessed as maximum tolerated dose; format: organism-based; conditions: in vivo
Procedure, shortened: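 Tolerability was determined in ICR mice, with the compound formulated in a co-solvent of 80% Tween 80 and 20% Captex 200.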

A-375 [7] = experiment: Antitumor activity against human A375 cells xenografted in athymic nude mouse assessed as tumor growth inhibition at 60 mg/kg, ip once daily administered 7 days after inoculation for 22 days; format: functional; parameters: scale not given: the % may be the effect or the level left; conditions: route intraperitoneal
Procedure, shortened: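 Male athymic nude mice, 4–5 weeks old, injected subcutaneously in the right flank with A375 cells (5 × 10^7/mL, 100 μL, 1:1 Matrigel). Grouped at about 150 mm3 (~day 7), n = 8. DTIC in saline given ip once daily. Caliper volume a×b²×0.5 measured twice weekly; % reduction 100×[(T–T0)/(C–C0)] at day 22. Body weight monitored.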

SR = experiment: Growth inhibition of human SR cells; format: functional; conditions: for CC50: read-out: LC50 (the source's name)
BT-549 = experiment: Growth inhibition of human BT549 cells; format: functional; conditions: for CC50: read-out: LC50 (the source's name)
HL-60(TB) = experiment: Growth inhibition of human HL-60(TB) cells; format: functional; conditions: for CC50: read-out: LC50 (the source's name)
A-375 [8] = experiment: Inhibition of human A375 cells colony formation at 20 uM after 7 days by colony-formation assay; format: functional; conditions: A-375, 168 h
A-375 [9] = experiment: Antitumor activity against human A375 cells xenografted in athymic nude mouse assessed as tumor growth inhibition at 10 mg/kg, ip once daily administered 7 days after inoculation for 22 days; format: functional; parameters: scale not given: the % may be the effect or the level left; conditions: route intraperitoneal
Procedure, shortened: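 Male athymic nude mice, 4–5 weeks old, received 2.5 × 10^6 A375 cells (FBS-free DMEM mixed 1:1 with Matrigel) subcutaneously in the right dorsal flank. At about 150 mm3 (~day 7), mice were grouped by tumor size (n = 8). Drug in 80% Tween 80/20% Captex 200 was injected daily, with vehicle controls i.p. Calipers twice weekly (a×b²×0.5); % reduction at day 22 = 100×[(T–T0)/(C–C0)]. Body weight tracked.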

A-375 [10] = experiment: Cell cycle arrest in human A375 cells by assessed as increase in accumulation at subG1 phase […] by flow cytometry; format: functional, cell-based
U-251 = experiment: Growth inhibition of human U251 cells; format: functional; conditions: for CC50: read-out: LC50 (the source's name)
[11] = Selectivity ratio of IC50 for human fibroblasts to IC50 for human melanoma cells; format: ADME; conditions: human fibroblasts and human melanoma cells, read-out: Ratio IC50
LNCaP [12] = experiment: Antiproliferative activity against human LNCAP cells after 96 hrs by SRB assay; format: functional, cell-based
Procedure, shortened: (§2)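 Prostate lines in RPMI1640/10% FBS; RH7777 in DMEM/10% FBS. Cells TCA-fixed, stained with 0.4% SRB, absorbance read at 540 nm. IC50 from nonlinear regression of % survival against concentration.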

A-375 [13] = experiment: Antiproliferative activity against human A375 cells after 48 hrs by SRB assay; format: functional, cell-based; conditions: A-375, 48 h; procedure, shortened: as §1
DU-145 = experiment: Antiproliferative activity against human DU145 cells after 96 hrs by SRB assay; format: functional, cell-based; conditions: DU-145, 96 h; procedure, shortened: as §2
HOP-92 = experiment: Growth inhibition of human HOP92 cells; format: functional
PPC-1 = experiment: Antiproliferative activity against human PPC1 cells after 96 hrs by SRB assay; format: functional, cell-based; conditions: PPC-1, 96 h; procedure, shortened: as §2
CAKI-1 = experiment: Growth inhibition of human Caki1 cells; format: functional
[14] = read-out: LC50 (the source's name)

SMILES: CCCCCCCCCCCCCCCCNC(=O)[C@@H]1CSC(c2ccc(NC(C)=O)cc2)N1 (mixture of isomers)
- GI50 (K562): 210 nM
- TGI (K562): 430 nM
- CC50 (K562; [14]): 900 nM
- IC50 [1]: 2200 nM
- GI50 (HT-29): 230 nM
- TGI (HT-29): 480 nM
- CC50 (HT-29): 1090 nM
- Activity (LNCaP [2]): Dose-dependent effect
- GI50 (SK-MEL-2): 250 nM
- TGI (SK-MEL-2): 540 nM
- CC50 (SK-MEL-2; [14]): 1750 nM
- GI50 [3]: 180 nM
- TGI [3]: 380 nM
- CC50 [3]: 780 nM
- GI50 (KM12): 180 nM
- TGI (KM12): 330 nM
- CC50 (KM12; [14]): 580 nM
- GI50 (NCI-H226): 230 nM
- TGI (NCI-H226): 390 nM
- CC50 (NCI-H226): 690 nM
- Activity (A-375 [4]): Active
- GI50 (A498): 940 nM
- TGI (A498): 2200 nM
- CC50 (A498): 4970 nM
- GI50 (MCF7): 190 nM
- TGI (MCF7): 380 nM
- CC50 (MCF7; [14]): 800 nM
- GI50 (MDA-MB-468): 220 nM
- TGI (MDA-MB-468): 510 nM
- CC50 (MDA-MB-468; [14]): 1540 nM
- GI50 (UO-31): 190 nM
- TGI (UO-31): 340 nM
- CC50 (UO-31): 6100 nM
- Activity (Mus musculus): Non-toxic
- GI50 (A549): 360 nM
- TGI (A549): 1350 nM
- CC50 (A549; [14]): 5280 nM
- GI50 (OVCAR-3): 220 nM
- TGI (OVCAR-3): 420 nM
- CC50 (OVCAR-3): 790 nM
- Activity (A-375 [5]): Active
- GI50 (PC-3): 170 nM
- TGI (PC-3): 340 nM
- CC50 (PC-3): 640 nM
- GI50 (SK-OV-3): 380 nM
- TGI (SK-OV-3): 1130 nM
- CC50 (SK-OV-3): 3480 nM
- MTD [6]: 42 mg/kg
- Activity (A-375 [7]): 42%
- GI50 (SR): 160 nM
- TGI (SR): 350 nM
- CC50 (SR): 810 nM
- GI50 (BT-549): 180 nM
- TGI (BT-549): 330 nM
- CC50 (BT-549): 630 nM
- GI50 (HL-60(TB)): 170 nM
- TGI (HL-60(TB)): 370 nM
- CC50 (HL-60(TB)): 790 nM
- inhibition at 20 µM (A-375 [8]): 75%
- Activity (A-375 [9]): 62%
- Activity (A-375 [10]): Dose-dependent effect
- GI50 (U-251): 180 nM
- TGI (U-251): 330 nM
- CC50 (U-251): 620 nM

SMILES: CCCCCCCCCCCCCCCCCCNC(=O)[C@@H]1CSC(c2ccccc2)N1 (mixture of isomers)
- IC50 [1]: 15500 nM
- GI50 (HT-29): 1750 nM
- TGI (HT-29): 3410 nM
- CC50 (HT-29): 6670 nM
- GI50 [3]: 1820 nM
- TGI [3]: 4080 nM
- CC50 [3]: 9140 nM
- GI50 (NCI-H226): 2060 nM
- TGI (NCI-H226): 3830 nM
- CC50 (NCI-H226): 7110 nM
- selectivity ratio [11]: 2.6
- IC50 (LNCaP [12]): 4200 nM
- GI50 (A498): 2730 nM
- TGI (A498): 5300 nM
- CC50 (A498): 11500 nM
- IC50 (A-375 [13]): 15000 nM
- GI50 (UO-31): 2310 nM
- TGI (UO-31): 5380 nM
- CC50 (UO-31): 16300 nM
- IC50 (DU-145): 10800 nM
- GI50 (OVCAR-3): 4270 nM
- TGI (OVCAR-3): 16200 nM
- CC50 (OVCAR-3): 80200 nM
- GI50 (PC-3): 2970 nM
- TGI (PC-3): 10700 nM
- CC50 (PC-3): 32800 nM
- GI50 (HOP-92): 2060 nM
- TGI (HOP-92): 4120 nM
- CC50 (HOP-92; [14]): 8270 nM
- GI50 (SK-OV-3): 2900 nM
- TGI (SK-OV-3): 5650 nM
- CC50 (SK-OV-3): 18600 nM
- GI50 (SR): 490 nM
- TGI (SR): 1790 nM
- CC50 (SR): 6790 nM
- GI50 (BT-549): 840 nM
- TGI (BT-549): 2060 nM
- CC50 (BT-549): 4540 nM
- GI50 (HL-60(TB)): 2030 nM
- TGI (HL-60(TB)): 3800 nM
- CC50 (HL-60(TB)): 7110 nM
- IC50 (PPC-1): 2400 nM
- GI50 (U-251): 1800 nM
- TGI (U-251): 3190 nM
- CC50 (U-251): 5650 nM
- GI50 (CAKI-1): 2300 nM
- TGI (CAKI-1): 4310 nM
- CC50 (CAKI-1; [14]): 8080 nM
